The results in this text go back to PubChem BioAssay AID720574 (Broad Institute, 2013).

Values joined by “and” are separate entries in the source; they are usually repeats but may differ in a detail not shown here. Equal values may be shown once. Screen size: about 96,000 compounds; about 140 (0.15%) were called active. For the sample, actives were picked, then their nearest neighbours and some compounds at random. Values without a mark were called inactive.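 How the source made its calls: active means mean replicate inhibition above about 25%, with at least 55% of replicates also reaching it (limit read from the data, passing the limit was not always enough); inconclusive means only one of those two conditions met; inactive means neither condition met.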

Chain of Lysine-specific demethylase 4C (Homo sapiens) (Q9H3R0 2-372 limits assumed): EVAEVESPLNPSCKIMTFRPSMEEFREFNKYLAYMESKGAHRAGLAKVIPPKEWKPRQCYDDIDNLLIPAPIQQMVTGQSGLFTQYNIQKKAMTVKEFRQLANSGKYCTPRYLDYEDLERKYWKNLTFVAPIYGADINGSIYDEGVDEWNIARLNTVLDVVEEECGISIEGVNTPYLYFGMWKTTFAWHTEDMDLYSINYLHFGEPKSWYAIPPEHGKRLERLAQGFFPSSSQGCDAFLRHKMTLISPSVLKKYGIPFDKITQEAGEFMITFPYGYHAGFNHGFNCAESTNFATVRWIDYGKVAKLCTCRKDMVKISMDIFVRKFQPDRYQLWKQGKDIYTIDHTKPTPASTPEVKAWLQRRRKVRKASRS

This test addresses Lysine-specific demethylase 4C (Homo sapiens) (UniProt Q9H3R0). Put plainly: KDM4C H3K9me3 demethylation inhibition – biochemical, single concentration HTS, primary screen (AID 720574). The following applies: GST-KDM4C 2-372, H3K9me3 peptide, LANCE TR-FRET; at 12.5 µM; hits give high values. The method in brief:
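Material: N-terminal GST-fused human GASC-1 (KDM4C) fragment, residues 2-372. Input: 10 nM enzyme. Incubation: enzyme reaction 30 min, then detection 60 min, both room temperature. Doses: one test concentration per compound. Read-out basis: inhibition from TR-FRET ratio decrease. Detection: LANCE TR-FRET, excitation 340 nm, emissions 618 and 671 nm.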
(Time-resolved FRET reads energy transfer from a long-lived donor to a nearby acceptor.)
For orientation: inhibition means the change of the read-out against control, counted positive when it falls. As for `COc1ccccc1C(=O)Nc1ccc2c(c1)OC[C@@H](C)NC[C@H](C)[C@@H](OC)CN(C)C2=O`, the inhibition is -1.47%. To `CS(=O)(=O)Nc1ccc2c(c1)[C@@H]1C[C@H](CC(=O)NCc3ccccn3)O[C@@H](CO)[C@@H]1O2` belongs -0.895%; to `C[C@H]1CN([C@@H](C)CO)C(=O)c2cc(C#Cc3ccccc3F)cnc2O[C@H]1CN(C)C`, 28.4% (active); to `CO[C@H]1CN(C)C(=O)c2ccc(NC(=O)C3CC3)cc2OC[C@H](C)N(CCc2ccccc2)C[C@@H]1C`, 0.468%. `C[C@H](CO)N1C[C@H](C)[C@@H](CN(C)Cc2ccc(Oc3ccccc3)cc2)Oc2ccc(NS(=O)(=O)c3ccc(F)cc3)cc2CC1=O`: the inhibition is -2.45%.

Consider `C[C@H]1CN([C@@H](C)CO)C(=O)c2cccc(NC(=O)CCCCCC(=O)Nc3ccccc3N)c2O[C@@H]1CN(C)C(=O)NC1CCCCC1`, for which the inhibition was 0.11%. In the case of `CCC(=O)N1CC(=O)N2[C@H](CO)[C@@H](c3ccc(-c4ccc(C(=O)N(C)C)cc4)cc3)[C@@H]2C1` it was -0.23%; in that of `CO[C@@H]1CN(C)C(=O)c2cc(NC(=O)Nc3cc(F)ccc3F)ccc2OC[C@H](C)N(C(=O)c2ccccn2)C[C@@H]1C`, -1.15%. `O=C(c1ccncc1)N1CC[C@@H]2[C@H]1c1cc(Br)ccc1N[C@@H]2CO`: the inhibition is 1.89%. To `CO[C@H]1CN(C)C(=O)c2ccc(NC(C)=O)cc2OC[C@@H](C)N(C(=O)CN(C)C)C[C@@H]1C` belongs -0.377%. Consider `O=C(C1CCOCC1)N1C[C@H]2[C@@H](c3ccccc31)[C@@H](CO)N2Cc1ccccc1`, for which the inhibition is 2.96%. To `COc1ccccc1CNC(=O)C[C@H]1C[C@@H]2c3cc(NC(=O)Nc4ccccc4F)ccc3O[C@@H]2[C@H](CO)O1` belongs -9.36%; to `CCCC(=O)Nc1ccc2c(c1)C(=O)N(C)[C@@H]1CC[C@H](CC(=O)NCCOC)O[C@H]1CO2`, 0.186%; to `CS(=O)(=O)N1CC2(C1)[C@H](c1ccccc1)[C@H](CO)N2Cc1ccc(F)cc1`, 0.43%. To `CC(C)(C)[S@](=O)N1Cc2cc(C(=O)N[C@@H]3CCN(Cc4ccccc4)C3)nc(-c3cccc(-c4ccncc4)c3)c2[C@@H]1CCO` belongs -0.764%. With `CO[C@H]1CN(C)C(=O)c2ccc(NC(=O)Cc3ccccc3)cc2OC[C@@H](C)N(C(C)=O)C[C@H]1C`, the inhibition is -0.332%. Regarding `COc1ccc2c3c([nH]c2c1)[C@@H](CO)N(Cc1ccccc1)CC31CCN(Cc2cncnc2)CC1`, the inhibition was -1.85%.

With `C/C=C/c1ccc([C@@H]2[C@@H](CO)N(C(=O)CN(C)C)C23CN(C(=O)C2CCCC2)C3)cc1`, the inhibition was 0.163%. To `COc1ccc(NC(=O)N(C)C[C@@H]2Oc3ccc(NS(=O)(=O)c4ccc(C)cc4)cc3CC(=O)N([C@@H](C)CO)C[C@H]2C)cc1` belongs 6.92%; to `C/C=C/c1ccc2c(c1)O[C@@H](CN(C)C(=O)NC1CCCC1)[C@@H](C)CN([C@H](C)CO)S2(=O)=O`, 0.88%.

Regarding `CO[C@@H]1CN(C)C(=O)c2ccc(NC(=O)NC(C)C)cc2OC[C@@H](C)N(Cc2ccc(-c3ccccn3)cc2)C[C@H]1C`, the inhibition was 0.434%. In the case of `CC(C)NC(=O)N[C@H]1CC[C@@H](CCNC(=O)C2CCC2)O[C@@H]1CO` it was -2.41%. In the case of `Cc1ccccc1S(=O)(=O)N1[C@@H]2CNC[C@H]1C2c1ccc(-c2cccnc2)cc1` (some centres undefined) it was -0.633% and -0.155%.

For the molecule `CCCN1[C@@H]2c3ccc(-c4ccccc4)c(=O)n3C[C@@H]2[C@@H](CO)[C@@H]1C(=O)N(C)C`, the inhibition is 0.941%. As for `O=C(Nc1ccccc1F)N[C@@H]1CC[C@@H](CCNC(=O)C2CC2)O[C@H]1CO`, the inhibition was -1.05%.

In the case of `COCC(=O)N(C)C[C@H]1Oc2cc(C#C[C@@H](C)O)ccc2S(=O)(=O)N([C@H](C)CO)C[C@H]1C`, the inhibition is 0.918%. In the case of `COc1ccc(S(=O)(=O)Nc2ccc3c(c2)C(=O)N([C@@H](C)CO)C[C@H](C)[C@@H](CN(C)C(=O)NC(C)C)OCCCC[C@H](C)O3)cc1` it was 0.601%; in that of `NCC[C@H]1CC[C@H](NC(=O)C2CC2)[C@@H](CO)O1`, 0.258%. With `Cc1ccc(S(=O)(=O)NCC[C@H]2CC[C@H](NC(=O)c3ccccn3)[C@H](CO)O2)cc1`, the inhibition was -1.29%. To `CCCC#Cc1ccc([C@@H]2[C@@H](CO)N3C(=O)CN(C(=O)Nc4ccc(F)cc4)C[C@@H]23)cc1` belongs -0.912%. Consider `CCNC(=O)C[C@@H]1CC[C@@H]2[C@H](COc3ccc(NS(=O)(=O)c4ccccc4C)cc3C(=O)N2C)O1`, for which the inhibition is 2.37%. In the case of `O=C(NCc1ccc(F)cc1)[C@@H]1[C@@H](CO)[C@@H]2Cn3c(cccc3=O)[C@@H]2N1C(=O)c1cccnc1`, the inhibition is -0.929%. On to `C[C@H](CO)N1C[C@H](C)[C@H](CN(C)Cc2ccncc2)Oc2ncc(C#CCC3CCCCC3)cc2C1=O`, for which the inhibition was 2.4%. Regarding `COc1ccccc1S(=O)(=O)N[C@@H]1CC[C@@H](CCn2cc(C3CCCCC3)nn2)O[C@H]1CO`, the inhibition is 0.124%. To `O=C(C[C@@H]1CC[C@@H]2[C@H](COC[C@H](O)CN2Cc2cccc(C(F)(F)F)c2)O1)NCc1ccc(F)cc1` belongs 3.72%; to `COc1ccc(S(=O)(=O)N[C@H]2CC[C@H](CCn3cc(C(C)C)nn3)O[C@@H]2CO)cc1`, 0.0615%; to `COc1ccc2c3c(n(C)c2c1)[C@H](CO)NCC31CCN(C(=O)Nc2ccccc2F)CC1`, 0.753%. Take `C[C@H]1CN([C@@H](C)CO)C(=O)c2cc(C#Cc3ccccc3F)cnc2O[C@@H]1CN(C)C(=O)C1CC1`: the inhibition is -1.28%. To `CN(C)CC(=O)N[C@@H]1CC[C@@H](CCn2cc(C3CC3)nn2)O[C@H]1CO` belongs -0.3%; to `CC(C)NC(=O)N(C)C[C@@H]1OCCCC[C@@H](C)Oc2ccc(NC(=O)NC3CCCCC3)cc2C(=O)N([C@@H](C)CO)C[C@@H]1C`, 0.134%. In the case of `CN1C[C@H]2[C@@H](c3ccccc31)[C@@H](CO)N2C(=O)Nc1ccccc1` it was -2.7%; in that of `COCC(=O)NC[C@@H]1[C@@H](c2ccc(C3=CCCC3)cc2)[C@@H](CO)N1C(C)=O`, 3.61%.

As for `CO[C@H]1CN(C)C(=O)c2ccc(NC(=O)C3CCC3)cc2OC[C@H](C)NC[C@@H]1C`, the inhibition is -0.842%.

As for `CCC(=O)Nc1ccc2c(c1)C(=O)N(C)[C@H]1CC[C@H](CC(=O)NCC3CCCCC3)O[C@H]1CO2`, the inhibition was -0.841%. Regarding `CCC(=O)Nc1ccc2c(c1)C(=O)N(C)[C@H]1CC[C@H](CC(=O)NCCOC)O[C@@H]1CO2`, the inhibition is 1.02%. `CO[C@H]1CC[C@@H]2CCOc3c(C#N)cccc3C(=O)N(C)C[C@@H](OC)[C@H](C)C(=O)N(C)C[C@H]1O2`: the inhibition was 0.229%.

As for `CN1C[C@@H]2[C@H](c3ccccc31)[C@@H](CO)N2C(=O)Nc1ccccc1`, the inhibition was -1.64%.

For the molecule `N[C@@H]1CC[C@H](CCn2cc(C3CC3)nn2)O[C@@H]1CO`, the inhibition was 57.3% (active). To `CCCC(=O)N1CCC2(CC1)CN[C@H](CO)c1[nH]c3cc(OC)ccc3c12` belongs -0.39%; to `COC(=O)C[C@H]1CC[C@H]2[C@@H](COc3ccc(NC(=O)Nc4cccc(F)c4)cc3C(=O)N2C)O1`, -1.5%; to `O=C(NC1Cc2ccccc2C1)[C@H]1[C@H](CO)[C@H]2Cn3c(ccc(C4=CCCCC4)c3=O)[C@H]2N1CC1CC1`, 3.76%. For `CO[C@@H]1CN(C)C(=O)c2cc(NC(=O)C3CC3)ccc2OC[C@H](C)N(Cc2ccc(F)cc2)C[C@@H]1C`, the inhibition is -0.0715%. For `COc1ccccc1-c1cn(CC[C@@H]2CC[C@H](NC(=O)c3ccccc3F)[C@H](CO)O2)nn1`, the inhibition is -1.5%.

Regarding `COc1cccc(C(=O)Nc2ccc3c(c2)C(=O)N(C)[C@@H]2CC[C@@H](CC(=O)NCCCN4CCOCC4)O[C@@H]2CO3)c1`, the inhibition is -0.807%.

On to `C[C@H](CO)N1C[C@H](C)[C@@H](CN(C)C(=O)C2CC2)Oc2cc(C#CC(C)(C)O)ccc2S1(=O)=O`, for which the inhibition was -1.72%. Take `CCCN1C[C@@H](C)[C@@H](OC)CN(C)C(=O)c2ccc(NC(=O)CC(F)(F)F)cc2OC[C@H]1C`: the inhibition was -0.121%. Turning to `CCC(=O)Nc1ccc2c(c1)C(=O)N(C)C[C@@H](OC)[C@H](C)CN(Cc1cccnc1)[C@@H](C)CO2`, the inhibition was -0.624%. To `C[C@@H]1CN([C@@H](C)CO)S(=O)(=O)c2ccc(C#Cc3ccc(F)cc3)cc2O[C@H]1CN(C)C(=O)NC1CCCC1` belongs 55.9% (active); to `CO[C@@H]1CN(C)C(=O)c2ccc(NC(=O)c3ccccc3F)cc2OC[C@@H](C)N(CC2CCOCC2)C[C@H]1C`, 2.15%.
